Results as given in ChEMBL document CHEMBL4610093, “Bioreductively Activatable Prodrug Conjugates of Combretastatin A-1 and Combretastatin A-4 as Anticancer Agents Targeted toward Tumor-Associated Hypoxia” (J Nat Prod, 2020).

Tests used:
[1] = Inhibition of bovine brain tubulin polymerisation preincubated for 15 mins followed by GTP addition and measured for 20 mins by turbidimetry based spectrophotometric method; design: species or system Bos taurus
Method in brief: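 Bovine brain tubulin at 1.0 mg/mL (10 µM) in 0.8 M monosodium glutamate (pH 6.6) with 4% DMSO and compound. Preincubated 15 min at 30 °C, chilled, then 0.4 mM GTP added. Temperature jumped from 0 to 30 °C; turbidity at 350 nm followed for 20 min. IC50 is the concentration halving extent of assembly.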

[2] = biological target: T1, NADPH-cytochrome P450 oxidoreductase (Rattus norvegicus, UniProt P00388); assay: Substrate activity at rat NADPH-cytochrome P450 oxidoreductase expressed in supersomes assessed as compound cleavage after 90 mins in anaerobic condition by HPLC analysis; conditions: read-out: Drug degradation
T1 sequence (P00388 whole entry): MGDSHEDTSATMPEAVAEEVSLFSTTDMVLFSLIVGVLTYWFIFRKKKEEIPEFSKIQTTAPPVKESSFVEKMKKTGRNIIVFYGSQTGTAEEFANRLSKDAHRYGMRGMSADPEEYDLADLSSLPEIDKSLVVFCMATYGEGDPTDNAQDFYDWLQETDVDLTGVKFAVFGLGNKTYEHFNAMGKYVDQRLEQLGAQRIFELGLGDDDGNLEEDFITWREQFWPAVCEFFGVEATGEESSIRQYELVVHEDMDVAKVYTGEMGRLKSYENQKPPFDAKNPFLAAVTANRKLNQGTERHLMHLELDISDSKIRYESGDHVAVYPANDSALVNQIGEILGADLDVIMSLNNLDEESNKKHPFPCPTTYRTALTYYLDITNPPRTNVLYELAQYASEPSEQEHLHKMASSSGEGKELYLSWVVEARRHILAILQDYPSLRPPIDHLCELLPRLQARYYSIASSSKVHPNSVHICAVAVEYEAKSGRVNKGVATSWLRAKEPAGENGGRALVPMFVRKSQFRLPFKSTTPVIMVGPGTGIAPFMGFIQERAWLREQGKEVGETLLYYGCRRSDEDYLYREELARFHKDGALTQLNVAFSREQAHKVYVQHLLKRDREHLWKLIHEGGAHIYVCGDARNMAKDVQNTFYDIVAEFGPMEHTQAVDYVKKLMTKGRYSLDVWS
Method in brief: (§1)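 Rat POR supersomes (0.006 U) with 0.8 mM NADPH, acting on compound diluted from 10 mM DMSO stock into 200 mM potassium phosphate pH 7.4 with 0.1% Triton X-100 and 400 µM protocatechuic acid. Made anaerobic by N2 evacuation/sparging plus 0.08 U protocatechuate dioxygenase. Incubated at 37 °C, quenched with acetonitrile, quantified by HPLC against standard curves; no-POR controls.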

A549 [3] = assay: Cytotoxicity against human A549 cells incubated for 4 hrs in anoxic condition followed by oxic exposure for 48 hrs by sulforhodamine B assay; format: functional
Method in brief: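 Anoxic arm: A549 cells handled in an anaerobic chamber (≤10 ppm O2) with medium and plates preconditioned ≥48 h. 6000 cells/well, 2 h attachment. Serial dilutions from DMSO stocks, top final concentration 50 µg/mL, in duplicate. 4 h anaerobic drug exposure, then 48 h aerobic, then SRB readout.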

Tubulin (Homo sapiens) [4] = biological target: T2, Tubulin (Homo sapiens) (UniProt P68371+Q9H4B7+P0DPH7+P68366+Q13509+Q71U36+P04350+Q3ZCM7+P07437+P68363+Q9BQE3+Q6PEY2+Q13885+Q9BVA1+Q9BUF5); assay: Inhibition of [3H]colchicine binding to tubulin (unknown origin) at 1 uM incubated for 10 mins by scintillation counting relative to control; format: protein-complex assay
Method in brief: (§2)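 Purified tubulin at 1.0 µM with 5.0 µM [3H]colchicine, in 1.0 M monosodium glutamate (pH 6.6), 0.5 mg/mL BSA, 0.1 M glucose-1-phosphate, 1.0 mM MgCl2, 1.0 mM GTP and 5% DMSO. Incubated 10 min at 37 °C, then filter-bound radioactivity counted. Percent inhibition taken against no-inhibitor controls, corrected for filter binding without tubulin.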

Tubulin (Homo sapiens) [5] = biological target: T2, Tubulin (Homo sapiens); assay: Inhibition of [3H]colchicine binding to tubulin (unknown origin) at 5 uM incubated for 10 mins by scintillation counting relative to control; format: protein-complex assay; method in brief: as §2
A549 [6] = assay: Cytotoxicity against human A549 cells incubated for 52 hrs in oxic condition by sulforhodamine B assay; format: functional; conditions: A549, 52 h
Method in brief: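 Normoxic arm: A549 cells at 6000 cells/well, 2 h attachment. Serial dilutions from DMSO stocks, top final concentration 50 µg/mL, in duplicate. Drug exposure 4 h under 95% air/5% CO2, then 48 h aerobic culture. Cytotoxicity read by SRB.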

A549 [7] = assay: Ratio of GI50 for human A549 cells in oxic condition to GI50 for anoxic condition; format: functional
Method in brief: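 A549 cells at 6000 cells/well. Drug exposure 4 h either anaerobic (≤10 ppm O2, preconditioned medium and plates) or under 95% air/5% CO2, then 48 h aerobic. SRB cytotoxicity read in duplicate, top final concentration 50 µg/mL. Ratio taken as oxic over anoxic value.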

[8] = Stability of the compound in pH 7.4 potassium phosphate buffer assessed as compound hydrolysis after 48 hrs; format: physicochemical; conditions: read-out: Drug degradation
[9] = Stability of the compound in pH 7.4 potassium phosphate buffer assessed as spontaneous compound hydrolysis measured for 150 mins; format: physicochemical; conditions: pH 7.4, 2.5 h
[10] = Stability of the compound in pH 7.4 potassium phosphate buffer assessed as compound hydrolysis after 24 to 48 hrs; format: physicochemical
[11] = Solubility of the compound in water; format: physicochemical; conditions: buffer
4T1 [12] = assay: Induction in necrosis in tumor of BALB/C mouse implanted with mouse 4T1 cells harboring firefly luciferase reporter gene at 180 mg/kg, ip measured after 72 to 96 hrs by hematoxylin and eosin staining based assay (reference value: 46%); format: functional
[13] = biological target: T1, NADPH-cytochrome P450 oxidoreductase; assay: Substrate activity at rat NADPH-cytochrome P450 oxidoreductase expressed in supersomes assessed as compound cleavage after 24 hrs in anaerobic condition by HPLC analysis; conditions: read-out: Activity; method in brief: as §1
[14] = Solubility of the compound in DMSO; format: physicochemical
[15] = Solubility of the compound in buffered saline; format: physicochemical; conditions: buffer
4T1 [16] = assay: Induction of vascular damage in mouse 4T1 cells harboring firefly luciferase reporter gene implanted BALB/C mouse assessed as reduction in light emission at 120 mg/kg, ip measured up to 72 hrs by Bioluminescence imaging analysis; format: functional; design: scale not given: the % may be the effect or the level left
Method in brief: (§3)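 Orthotopic 4T1-luc mammary fat pad tumours (10–12 mm) in female BALB/c mice. Single IP dose of 120 mg/kg in saline given right after baseline imaging. Dynamic BLI over about 20 min after subcutaneous D-luciferin (120 mg/kg), repeated with fresh luciferin at 4, 24 and 48 h. Signal compared by area under the light emission curve.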

4T1 [17] = assay: Induction in necrosis in tumor of BALB/C mouse implanted with mouse 4T1 cells harboring firefly luciferase reporter gene at 120 mg/kg, ip measured after 72 to 96 hrs by hematoxylin and eosin staining based assay (reference value: 46%); format: functional
4T1 [18] = assay: Induction of vascular damage in mouse 4T1 cells harboring firefly luciferase reporter gene implanted BALB/C mouse assessed as reduction in light emission at 120 mg/kg, ip measured after 4 hrs by Bioluminescence imaging analysis; format: functional; design: scale not given: the % may be the effect or the level left; method in brief: as §3

Row | SMILES | IC50 [1] | metabolised at 1.5 h [2] | GI50 (A549 [3]) | inhibition (Tubulin (Homo sapiens) [5]) | GI50 (A549 [6]) | RatioGI50 (A549 [7]) | degraded at 48 h [8] | further results
1 | COc1ccc(/C=C\c2cc(OC)c(OC)c(OC)c2)c(OCc2ccc([N+](=O)[O-])s2)c1O | 1700 nM | 14.2% | 280 nM | 92% | 170 nM | 0.61 | 0% | inhibition (Tubulin (Homo sapiens) [4]): 53%
2 | COc1ccc(/C=C\c2cc(OC)c(OC)c(OC)c2)c(OC(C)(C)c2ccc([N+](=O)[O-])s2)c1O | 1300 nM | 100% | 480 nM | 43% | 6000 nM | 12.5 |  | Stability [9]: Stable; Stability [10]: Unstable
3 | COc1ccc(/C=C\c2cc(OC)c(OC)c(OC)c2)cc1O [COMBRETASTATIN A4] |  |  | 6.1 nM |  | 4.7 nM |  |  | 
4 | COc1ccc(/C=C\c2cc(OC)c(OC)c(OC)c2)cc1OC(C)(C)c1ccc([N+](=O)[O-])s1 | > 20000 nM | 25.4% | 53 nM | 33% | 2200 nM | 41.5 | 0.69% | solubility [11]: Insoluble; Activity (4T1 [12]): 47 - 55%; metabolised at 24 h [13]: 100%; solubility [14]: Soluble; solubility [15]: Insoluble
5 | COc1ccc(/C=C\c2cc(OC)c(OC)c(OC)c2)cc1OC(C)c1ccc([N+](=O)[O-])s1 (centres undefined) | > 20000 nM | 4.1% | 38 nM | 15% | 150 nM | 4 |  | 
6 | COc1cc(/C=C\c2ccc(OC)c(OCc3ccc([N+](=O)[O-])s3)c2O)cc(OC)c1OC | 4300 nM | 17.9% | 690 nM | 58% | 320 nM | 0.46 | 0% | 
7 | COc1cc(/C=C\c2ccc(OC)c(OC(C)c3ccc([N+](=O)[O-])s3)c2O)cc(OC)c1OC (centres undefined) | 6200 nM | 25.5% | 51 nM | 72% | 310 nM | 6.1 | 0% | 
8 | COc1ccc(/C=C\c2cc(OC)c(OC)c(OC)c2)c(OC(C)c2ccc([N+](=O)[O-])s2)c1O (centres undefined) | 840 nM | 5.6% | 260 nM | 90% | 180 nM | 0.69 | 0.5% | inhibition (Tubulin (Homo sapiens) [4]): 34%
9 | COc1ccc(/C=C\c2cc(OC)c(OC)c(OC)c2)c(OS(=O)(=O)c2ccc(C)cc2)c1O | 840 nM |  | 190 nM | 84% | 65 nM |  |  | inhibition (Tubulin (Homo sapiens) [4]): 50%
10 | COc1ccc(/C=C\c2cc(OC)c(OC)c(OC)c2)cc1OP(=O)([O-])[O-].[Na+].[Na+] [FOSBRETABULIN DISODIUM] |  |  |  |  |  |  |  | Activity (4T1 [16]): >90%; Activity (4T1 [17]): 70%; Activity (4T1 [18]): >99%
11 | COc1cc(/C=C\c2ccc(OC)c3c2OC(C)(c2ccc([N+](=O)[O-])s2)O3)cc(OC)c1OC (centres undefined) | > 20000 nM |  | 720 nM |  | 550 nM | 0.76 |  | 
12 | O=[N+]([O-])c1nccn1CC(O)CNCCBr (centres undefined) |  |  | 24000 nM |  | > 89000 nM |  |  | 
13 | COc1ccc(/C=C\c2cc(OC)c(OC)c(OC)c2)c(O)c1O [COMBRETASTATIN A-1] |  |  | 820 nM | 99.6% | 1200 nM |  |  | 
14 | COc1cc(/C=C\c2ccc(OC)c(OC(C)(C)c3ccc([N+](=O)[O-])s3)c2OC(C)C)cc(OC)c1OC | 9500 nM | 7.6% | 490 nM |  | 1500 nM | 3.1 | 4.03% | 
15 | COc1cc(/C=C\c2ccc(OC)c(OCc3ccc([N+](=O)[O-])s3)c2OC(C)C)cc(OC)c1OC | 12000 nM | 1.1% | 300 nM |  | 1900 nM | 6.3 | 1.59% | 
16 | Nc1n[n+]([O-])c2ccccc2[n+]1[O-] [TIRAPAZAMINE] |  |  | 6800 nM |  | 63000 nM | 9.2 |  | 
17 | COc1cc(/C=C\c2ccc(OC)c3c2OC(c2ccc([N+](=O)[O-])s2)O3)cc(OC)c1OC (centres undefined) | 1700 nM |  | 33 nM | 25% | 46 nM | 1.4 |  | 
18 | COc1cc(/C=C\c2ccc(OC)c(OC(C)c3ccc([N+](=O)[O-])s3)c2OC(C)C)cc(OC)c1OC (centres undefined) | > 20000 nM | 3.8% | 1200 nM |  | 2900 nM | 2.4 | 0.69% | 
19 | COc1cc(/C=C\c2ccc(OC)c(OC(C)c3ccc([N+](=O)[O-])s3)c2OS(=O)(=O)c2ccc(C)cc2)cc(OC)c1OC (centres undefined) | > 20000 nM | 13.5% | 3300 nM |  | 4600 nM | 1.4 | 0.84% | 
20 | COc1cc(/C=C\c2ccc(OC)c(OCc3ccc([N+](=O)[O-])s3)c2OS(=O)(=O)c2ccc(C)cc2)cc(OC)c1OC | > 20000 nM |  | 520 nM |  | 440 nM | 0.85 | 0.25% | 
21 | COc1ccc(/C=C\c2cc(OC)c(OC)c(OC)c2)cc1OCc1ccc([N+](=O)[O-])s1 | > 20000 nM | 2.7% | 32 nM | 26% | 110 nM | 3.4 | 0.35% | 
22 | COc1ccc(/C=C\c2cc(OC)c(OC)c(OC)c2)c(OC(C)C)c1O | 820 nM |  | 46 nM | 94% | 63 nM |  |  | inhibition (Tubulin (Homo sapiens) [4]): 72%
